Laboratory results taken from PMC5819594 (Nano letters, 2017).
“Also recorded” adds a separate entry of the source. No end group written: not given here.

Assays:
p32 [1] = target: T1, p32 (Homo sapiens, UniProt Q07021); assay: fluorescence anisotropy; assay type: binding
T1 sequence (Q07021 74-282): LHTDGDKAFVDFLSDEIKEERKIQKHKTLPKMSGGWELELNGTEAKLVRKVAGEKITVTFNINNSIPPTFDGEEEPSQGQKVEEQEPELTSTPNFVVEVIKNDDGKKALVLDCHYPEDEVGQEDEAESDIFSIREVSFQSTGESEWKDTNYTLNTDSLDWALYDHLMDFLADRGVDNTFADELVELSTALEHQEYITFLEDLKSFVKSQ

tumors = details: cited from earlier work
[2] = system: MCF10CA1a orthotopic tumor xenografts; assay: anti-tumor efficacy, MCF10CA1a breast cancer model; assay type: in vivo, human tumor cells in BALB/c nude mice; details: for reduction of tumor volume versus PBS: i.v. every other day for 3 weeks, 7.5 mg of iron/kg, at three weeks
[3] = system: tumor blood vessels (CD31); assay: CD31 blood vessel count in treated tumors; assay type: in vivo; details: n = 3 mice per group; for average blood vessel count: CD31, 10 random fields at 20×
Summary of the method: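 Residual MCF10CA1a orthotopic tumors came from nude mice given peptide-coated NWs i.v. every other day for 3 weeks (7.5mg iron/kg), with a PBS control. Sections were stained with anti-CD31 and imaged by confocal microscopy. Vessels per field were counted, and groups were compared by one-way ANOVA with Tukey's post hoc test.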

[4] = system: tumor vessels of treated MCF10CA1a tumors; assay: NW homing to residual treated tumors; assay type: in vivo, mice; details: for NW-positive tumor vessels: treated tumors after three weeks, five hours after last injection, n = 3/group
Summary of the method: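 MCF10CA1a tumor mice were treated for three weeks with FAM-labeled peptide-NWs. Five hours after the last injection, mice were perfused through the heart with PBS and tissues collected. Tumor sections were stained with anti-CD31 and DAPI and examined by confocal microscopy. Percentage of NW-positive vessels was scored in 10 random areas per section, n = 3/group, mean ±SD.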

MCF10CA1a tumors [5] = details: cited from earlier work
glioblastomas = details: mice, cited from earlier work
MCF10CA1a tumors [6] = assay: tumor homing of homing peptide-D[KLAKLAK]2-NWs, MCF10CA1a; assay type: in vivo, human tumor cells in BALB/c nude mice; details: for tumor homing and penetration of chimeric peptide-NWs: confocal microscopy
p32 [7] = target: T1, p32; details: LyP-1 linearized; no reference given; cited from earlier work
[8] = system: tumor-associated macrophages/myeloid cells; details: ref Laakkonen et al., 2004; Fogal et al., 2008; cited from earlier work
tumor macrophages = details: LyP-1 alone, without drug, tumor macrophages in particular; cited from earlier work
[9] = system: 4T1 mouse breast cancer tumors; assay: tumor homing in 4T1 model; assay type: in vivo; details: 4T1 breast tumor model
Summary of the method: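 4T1 cells were maintained in DMEM with 10% FBS and 1% Glutamine-Pen-Strep at 37°C/5% CO2. 1 × 10^6 cells were implanted subcutaneously in the flanks of 4-week-old BALB/c mice. Peptide-coated NWs were assessed for homing to tumor vasculature and extravascular tumor tissue.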

MMTV-PyMT tumors = assay: tumor homing in MMTV-PyMT model; assay type: in vivo, mouse; details: MMTV-PyMT transgenic breast cancer mice
MCF10CA1a tumors [10] = assay: TUNEL staining of treated tumors; assay type: in vivo, human tumor cells in BALB/c nude mice; details: treated tumors after three weeks
MCF10CA1a tumors [11] = assay: histology; assay type: in vivo, human tumor cells in BALB/c nude mice; details: end of 3-week treatment, H&E
Summary of the method: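 Orthotopic MCF10CA1a xenografts in BALB/c nude mice were treated i.v. with peptide-coated NWs every other day for 3 weeks at 7.5mg iron/kg. At the end of treatment, residual tumors were sectioned and stained with hematoxylin and eosin.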

[12] = system: MCF10CA1a cultured tumor cells; assay: cell death and caspase-3 activation in cultured tumor cells; assay type: cell-based, human; details: Figure S8
[13] = mouse, in vivo
NRP-1 = assay: peptide binding to NRP-1 before and after uPA treatment; details: control peptide with active CendR motif, with and without uPA
LinTT1 = target: T2, LinTT1 (also: FAM-labeled); assay: fluorescence anisotropy
T2 chain: AKRGARSTA

AKRGARSTA [LinTT1]
Kd (p32 [1]): 8.7 µM

CGKRK
tumor homing and penetration of free peptide (tumors; CGKRK (no reference at the statement)): does not extravasate and penetrate beyond tumor vessels

CGKRK-D[KLAKLAK]2 [CGKRK-D[KLAKLAK]2-NWs, reference compound]
reduction of tumor volume versus PBS [2]: about 50%
average blood vessel count [3]: almost similar to LinTT1NW
NW-positive tumor vessels [4]: 20%
tumor homing of CGKRK-D[KLAKLAK]2-NWs (as shown previously) (MCF10CA1a tumors [5]): accumulated in tumor blood vessels, without penetrating into extravascular tumor tissue
lifespan in glioblastoma (glioblastomas; more aggressive glioblastoma model): a substantial prolongation of the lifespan of the mice
tumor growth in glioblastoma (glioblastomas; one glioblastoma model): the growth of tumors was essentially completely suppressed

CGKRKRA-D[KLAKLAK]2 [CGKRKRA-D[KLAKLAK]2-NWs]
tumor homing and penetration of chimeric peptide-NWs (MCF10CA1a tumors [6]): primarily localized with tumor blood vessels similar to LyP1

CGNKRTRGC [LyP-1]
p32-binding activity (p32 [7]): no detectable p32-binding activity
overlap with tumor-associated macrophages/myeloid cells [8]: substantial overlap with tumor-associated macrophages/myeloid cells in tumor tissue
tumor homing and penetration of LyP-1 (tumors): capable of penetrating into tumors and accumulates in the extravascular tumor tissue
apoptosis in cells that take up the peptide (tumor macrophages): causes apoptosis in the cells that take up the peptide most avidly, tumor macrophages in particular

CGRKR(NH2)-D[KLAKLAK]2 [CGRKR(NH2)-D[KLAKLAK]2-NWs]
tumor homing and penetration of chimeric peptide-NWs (MCF10CA1a tumors [6]): primarily localized with tumor blood vessels similar to LyP1

LinTT1-D[KLAKLAK]2 [LinTT1-D[KLAKLAK]2-NWs]
tumor homing and penetration of chimeric peptide-NWs (MCF10CA1a tumors [6]): highly effective in extravasating and penetrating tumor parenchyma; also recorded: superior to other chimeric peptide-NWs; also recorded: partially co-localize with tumor blood vessels (CD31), but most of the NWs are outside the blood vessels in the extravascular tumor tissue
tumor accumulation relative to CGKRK-D[KLAKLAK]2-NWs (MCF10CA1a tumors [6]; quantified NW fluorescence): over 7 fold
tumor homing, 4T1 [9]: efficiently homed to the vasculature of the 4T1 and MMTV-PyMT tumors, accumulating also in extravascular tumor tissue
tumor homing, MMTV-PyMT (MMTV-PyMT tumors): efficiently homed to the vasculature of the 4T1 and MMTV-PyMT tumors, accumulating also in extravascular tumor tissue
anti-tumor activity ([2]; 3 weeks, 7.5 mg of iron/kg i.v. every other day): essentially no tumor growth; also recorded: more effective than the previous NPs
reduction of tumor volume versus PBS [2]: about 90%
mice in which tumor seemed to have disappeared ([2]; one of two experiments, 3 weeks): four out of 6 mice
tumors regressed ([2]; proportion of tumors, LinTT1D(KLAKLAK)2-NW group): 10/14
average blood vessel count [3]: marked reduction of blood vessels
reduction of blood vessels versus PBS control ([3]; CD31, after treatment): more than 6 fold
NW-positive tumor vessels [4]: Approximately 68%
accumulation in treated tumors ([4]; tumors treated with LinTT1D(KLAKLAK)2-NWs for 3 weeks): no apparent decline in accumulation
apoptosis by TUNEL staining (MCF10CA1a tumors [10]): apoptosis in the LinTT1D[KLAKLAK]2-NW tumor rims, where it co-localized with the NWs
necrosis and apoptotic nuclei in residual tumors (MCF10CA1a tumors [11]): extensive necrosis and a thin rim of tumor tissue around the necrotic core that contained many apparently apoptotic nuclei
cell death and caspase-3 activation [12]: cell death accompanied by activation of caspase-3
toxicity [13]: no significant toxicity

RPARPAR
binding to NRP-1 regardless of uPA (NRP-1): bound only to NRP-1 regardless of uPA treatment

B1: p32 (gC1qR/HABP) (protein)
chain: T1 sequence (Q07021 74-282)
Kd (LinTT1): 8.7 µM
